# Screening data deposited in PubChem BioAssay by several laboratories.
# An excerpt weighted towards active compounds, which were near 4.8% of everything screened.
# UCH37 DUB inh: inhibitors of human UCH37 deubiquitinase, primary screen, biochemical, Ub-AMC cleavage, fluorescence; Ubiquitin carboxyl-terminal hydrolase isozyme L5 (Homo sapiens), Q9Y5K5; purified proteasome/UCH37; inhibition, % (no concentration beside the values); 330,000 compounds, 0.33% hits; AID 588478, 2011;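 active = mean inhibition over replicate wells above about 20%, limit read from the data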;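 note: 0% = compound-free wells with enzyme and 100% = wells lacking proteasome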
# Target sequence (Q9Y5K5 whole entry, looked up): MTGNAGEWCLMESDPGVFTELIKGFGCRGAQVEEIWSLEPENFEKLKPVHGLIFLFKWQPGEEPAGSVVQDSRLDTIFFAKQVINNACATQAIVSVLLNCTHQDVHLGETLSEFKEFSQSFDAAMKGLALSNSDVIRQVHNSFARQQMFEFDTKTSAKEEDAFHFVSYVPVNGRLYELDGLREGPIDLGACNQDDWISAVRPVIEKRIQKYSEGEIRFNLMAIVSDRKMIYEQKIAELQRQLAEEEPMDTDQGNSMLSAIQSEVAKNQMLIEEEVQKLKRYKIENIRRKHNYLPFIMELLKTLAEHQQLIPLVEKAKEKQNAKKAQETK
#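 Schedule: 30 min plus 25 min, room temperature / Material: human UCH37 within purified proteasomes / Technique: AMC fluorescence intensity at 355/460 nm / Buffer or medium: pH 7.4 Tris-HCl (50 mM) with ovalbumin, ATP-MgCl2, DTT / Controls: wells without proteasome as full block, compound-free enzyme plus substrate as uninhibited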
# ATG4B inhibitor: ATG4B protease inhibitors, primary screen, biochemical, fluorescence, uHTS; AID 504462, 2011; ATG4B cleavage of LC3-PLA2, NBD-HPC fluorescence, 1 h; 340,000 compounds, 0.51% hits; Cysteine protease ATG4B (Homo sapiens), Q9Y4P1; inhibition, % at 8.33 µM; in the data active = inhibition above about 40%
# Target sequence (Q9Y4P1 whole entry, looked up): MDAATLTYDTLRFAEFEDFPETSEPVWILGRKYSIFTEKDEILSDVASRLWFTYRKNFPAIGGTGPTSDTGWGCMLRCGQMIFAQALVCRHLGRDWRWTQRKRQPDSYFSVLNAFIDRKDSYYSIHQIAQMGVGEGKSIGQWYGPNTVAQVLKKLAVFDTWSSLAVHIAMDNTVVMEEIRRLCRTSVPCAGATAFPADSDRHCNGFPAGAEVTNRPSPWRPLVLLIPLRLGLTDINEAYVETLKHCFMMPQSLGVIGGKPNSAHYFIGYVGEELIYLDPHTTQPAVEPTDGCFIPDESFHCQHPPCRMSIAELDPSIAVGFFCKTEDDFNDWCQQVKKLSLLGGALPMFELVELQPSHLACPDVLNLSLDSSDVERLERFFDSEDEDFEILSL
# NALP3 yeast inh: NALP3 inflammasome inhibitors in reconstituted yeast, primary screen, luminescence, uHTS; 330,000 compounds, 0.39% hits; inhibition, % at 10 µM; Yeast reconstituted NLRP3/ASC/caspase-1, beta-gal luminescence, 24 h;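 active = inhibition of 50% or more; inactive = inhibition below 50%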;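 note: plate controls were induced DMSO wells for no effect and uninduced yeast grown without galactose for full effect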
# Calb FLC: C. albicans growth inhibition with fluconazole, primary screen, CaCi-2 strain, Alamar Blue fluorescence; C. albicans CaCi-2 + fluconazole, 48 h; growth inhibition, % (concentration not given with the values); 300,000 compounds, 0.57% hits;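 active = growth inhibition above about 58% in most replicates, limit read from the data, passing the limit was not always enough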;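 note: all wells also contain fluconazole at 8 µg/ml as a sub-toxic cotreatment; 0% = median of DMSO wells and 100% = median of geldanamycin control wells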
# ALR inh: inhibitors of human ALR sulfhydryl oxidase, primary screen, biochemical, H2O2 detection, HRP-luminol luminescence, single point; inhibition, % (no concentration beside the values); purified ALR, DTT oxidation; 290,000 compounds, 3.8% hits; FAD-linked sulfhydryl oxidase ALR (Homo sapiens), P55789;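 active = mean replicate inhibition above about 79%, with every replicate also reaching it, limit read from the data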
# NALP1 inh: NALP1 inflammasome inhibitors in reconstituted yeast, colorimetric, S. cerevisiae, triplicate retest; S. cerevisiae NALP1/ASC/caspase-1 growth, X-gal OD620, 72 h; inhibition, % at 10 µM; 280,000 compounds, 0.61% hits; in the data active = inhibition mostly above about 24%, no sharp cut-off; inactive = mostly below about 32%
# NALP3 confirm: NALP3 inhibitors retested in yeast, confirmation, luminescence, single concentration | yeast expressing human NALP3 | inhibition, % at 10 µM | 1,300 compounds, 81% hits | shares compounds with NALP3 yeast inh; in the data active = inhibition above about 48%
# Casp1-ASC yeast: CASP1-PYCARD signaling inhibition in yeast, confirmatory test, counterassay for NLRP3 inhibitor program, one-dose | shares compounds with NALP3 yeast inh | yeast expressing Caspase-1-ASC, luminescence counter screen | inhibition, % at 10 µM | 1,000 compounds, 66% hits
# NALP3 retest: NALP3 inhibitors in yeast, repeat test, confirmation, luminescence, single concentration, retest. shares compounds with NALP3 yeast inh. yeast expressing human NALP3, luminescence read-out. inhibition, % at 10 µM. 1,000 compounds, 53% hits. AID 488794, 2010
# * = called active by the depositor; ? = inconclusive; nt = no result given. Cut-off read from the data, not from the text of the source, unless noted: active = inhibition above about 50%; inactive = the rest.
SMILES,UCH37 DUB inh,ATG4B inhibitor,NALP3 yeast inh,Calb FLC,ALR inh,NALP1 inh,NALP3 confirm,Casp1-ASC yeast,NALP3 retest
Cc1ccc(Nc2ccccc2)cc1,3.7,3.0,14.4,5.0,7.5,-83.4,nt,nt,nt
Cc1nn(-c2ccccc2)c(Cl)c1C=NNC(=O)c1ccnn1C,-1.5,nt,nt,nt,nt,nt,nt,nt,nt
C[C@]12C=C[C@H](O)CC1=CCC1C2CC[C@@]2(C)C1CCC21OCCO1 (some centres not stated),-1.6,-7.8,56.6*,nt,-11.1,nt,70.9*,nt,nt
O=C(NN=C1CCCc2ccccc21)c1cccc([N+](=O)[O-])c1,3.6,nt,nt,nt,nt,nt,nt,nt,nt
CC1(c2nnc(-c3ccccc3)o2)CC(c2ccc(Cl)cc2)=NO1 (configuration not stated),5.4,-13.0,51.9*,-6.2,0.1,6.1,56.1*,25.9,21.9
Nc1nc2ccccc2cc1-c1cccs1,-331.8,-2.4,50.7*,-29.5,-3.6,32.4,69.4*,59.4*,63.0*
Cc1cccc(C(=O)ON=C2CCS(=O)(=O)c3sccc32)c1,3.9,nt,nt,nt,nt,nt,nt,nt,nt
c1ccc2c(NCC3CCCO3)nc(N3CCOCC3)nc2c1 (configuration not stated),-144.4,-5.1,4.7,-32.7,-8.7,6.9,nt,nt,nt
O=C1c2ccccc2C(=O)C12OC2c1ccc(Cl)cc1 (configuration not stated),nt,nt,-130.7,16.3,nt,-49.1,-84.7,nt,nt
Cc1ccccc1-n1ncc2c(SCC(=O)NC3CCCC3)ncnc21,6.3,6.6,8.1,-1.3,-0.6,-12.4,nt,nt,nt
CCCC1SC(=NN=Cc2ccc(OC)cc2)N(Cc2ccc(OC)cc2)C1=O (configuration not stated),0.2,nt,nt,nt,nt,nt,nt,nt,nt
CN(C)c1ccc(NC(=O)CSc2nc3c(c(=O)[nH]2)CCCC3)cc1,-0.2,-4.5,-2.7,-0.5,96.2*,15.6,nt,nt,nt
CC(=O)NCc1ccc(S(=O)(=O)NN=Cc2ccc(Br)cc2)cc1,1.6,nt,nt,nt,nt,nt,nt,nt,nt
COC(=O)c1sccc1NC(=O)COc1cccc(C)c1,1.6,-14.2,54.3*,-2.1,-17.1,nt,57.7*,31.4,30.1
C=CCc1c(C)c(C#N)c2nc3ccccc3n2c1NCCN(C)C,-7.4,-3.0,53.8*,91.2*,15.1,33.3*,80.6*,77.9*,42.0
CC(CC(=O)Nc1ccc(OCc2ccccc2)cc1)=NNC(=O)C(=O)Nc1cccc(C)c1,1.2,nt,nt,nt,nt,nt,nt,nt,nt
COc1ccccc1-c1oc2ccccc2c1C#CC(C)(C)O,-6.6,-19.5,71.7*,nt,32.7,nt,59.0*,71.2*,59.8*
CCCC(=O)Nc1ccc2nc(SCC(=O)Nc3ccc(N4CCOCC4)c(Cl)c3)sc2c1,3.7,-7.3,25.3,7.4,10.8,2.5,nt,nt,nt
CCCCOc1ccc(-c2csc(N)n2)cc1[N+](=O)[O-],2.6,8.1,57.0*,4.3,69.6,-16.0,-13.1,nt,nt
Cn1c(/C=C/N(Cc2ccccc2)c2ccccc2)c([N+](=O)[O-])c(=O)n(C)c1=O,7.8,-7.8,-116.9,8.9,-4.3,-24.8,-22.0,nt,nt
COc1cc(NC(=O)c2cc(OC)c(OC)c(OC)c2)ccc1NC(=O)c1cccs1,3.5,-14.4,10.6,-3.0,1.5,14.6,nt,nt,nt
COc1cc(C=NNC(=O)c2cccnc2)cc2c1OCO2,9.2,nt,nt,nt,nt,nt,nt,nt,nt
CCn1c(=O)c(C(=O)NNC(=O)c2ccc(Cl)cc2Cl)c(O)c2ccccc21,-5.4,-2.1,54.8*,5.0,nt,12.2,74.8*,21.4,25.1
CCOC(=O)c1c(N=CC2C(=O)CCCC2=O)sc(C)c1C,1.9,nt,nt,nt,nt,nt,nt,nt,nt
O=C(C[n+]1cc(-c2ccccc2)n2c1CCCCC2)c1ccc(Cl)cc1,0.5,-0.4,3.1,?,-26.0,nt,nt,nt,nt
SMILES,UCH37 DUB inh,ATG4B inhibitor,NALP3 yeast inh,Calb FLC,ALR inh,NALP1 inh,NALP3 confirm,Casp1-ASC yeast,NALP3 retest
O=C(CC(=O)c1c(F)cccc1Cl)c1ccccc1O,7.0,1.9,51.0*,59.0,0.4,21.0,70.0*,60.9*,48.2
Cc1ccccc1NC(=O)Nc1ccccn1,5.6,0.8,52.9*,-3.6,1.9,12.9,68.5*,46.8,33.1
C(=C\c1ccccc1)/CSc1nnc(-c2cccnc2)o1,1.1,-3.4,52.3*,-4.4,11.0,8.7,44.9,47.2,37.1
CC(=O)[C@H]1CCC2C3CC=C4C[C@@H](O)CC[C@]4(C)C3CC[C@@]21C (some centres not stated),-1.6,-4.7,53.2*,nt,-2.1,nt,63.6*,nt,nt
Cc1ccc(C(=O)c2coc3ccc(O)cc23)cc1,2.3,-5.0,65.2*,2.1,-19.8,24.4,65.7*,49.8,47.5
COc1ccc(C(C)=NNC(=O)c2ccc(NS(=O)(=O)c3cccs3)cc2)cc1,3.7,nt,nt,nt,nt,nt,nt,nt,nt
CCSC(=Nc1ccccc1)C1=C(O)COC1=O,-0.8,-2.4,-3.1,0.7,-17.2,-7.3,nt,nt,nt
CC(=NNC(=O)c1ccc(-c2ccccc2)cc1)C1C(=O)c2ccccc2C1=O,4.8,nt,nt,nt,nt,nt,nt,nt,nt
COc1ccc(C(=O)c2ccc(OC)cc2OC)cc1,nt,-2.6,30.0,-4.8,2.7,nt,nt,nt,nt
O=C(c1cc(-c2cccc(Cl)c2)on1)N1CCCC1,0.1,-1.3,58.9*,-8.1,nt,25.8,76.7*,76.2*,64.4*
CCOC(=O)N1C(=O)C2(CCCCC2)N(c2ccccc2Cl)C1=S,3.1,17.1,63.8*,100.2*,-0.4,38.3,67.2*,34.0,50.6*
ON=C(C[n+]1ccccc1)c1ccc(Br)cc1,0.6,nt,nt,nt,nt,nt,nt,nt,nt
COc1ccccc1NC(=O)Nc1ncccc1C,nt,-0.6,60.4*,0.5,98.0*,25.8,71.3*,nt,nt
COc1ccc(NC(=O)Nc2ccc3nonc3c2)cc1,0.2,-1.5,5.8,-6.2,-2.0,1.4,nt,nt,nt
Oc1ccc(N=Nc2ccc3c(c2)OCCO3)c(O)c1,3.4,-4.3,50.1*,3.4,nt,nt,65.5*,nt,nt
Cc1ccc(NCC(=O)NN=Cc2cc3ccccc3nc2Cl)cc1,6.4,nt,nt,nt,nt,nt,nt,nt,nt
CC(=O)Nc1ccc(NC(=O)CC(C)=NNC(N)=S)cc1,-0.1,nt,nt,nt,nt,nt,nt,nt,nt
